Publication PMC7841779 (ACS Omega, 2021)

What was measured:
MDA-MB-231 cells = experiment: MTT cell viability assay, MDA-MB-231; type: cell-based, human; conditions: highest dose 100 μM, compared to unconjugated [Re(CO)3(H2O)3]+
4T1 cells = experiment: MTT cell viability assay, 4T1; type: cell-based, mouse; conditions: highest dose 100 μM, compared to unconjugated [Re(CO)3(H2O)3]+
In short: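 4T1 cells were kept in DMEM with 10% FBS and penicillin/streptomycin at 37 °C, 5% CO2, then seeded at 2000 cells/100 μL. Test compound or free [Re(CO)3(H2O)3]+ was applied at 0.1–100 μM for 24 h. Cells were washed 3× with PBS and grown 48 h in DMEM/10% FBS. MTT was added for 4 h, cells were solubilised with SDS, and absorbance was read at 595 nm.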

LHRH receptor = molecular target: T1, LHRH receptor (Homo sapiens, UniProt P30968); experiment: LHRH receptor competition assay of 99mTc conjugate, MDA-MB-231; type: cell-based; conditions: MDA-MB-231 cells, cotreatment with 100 μg LHRH, 1 μCi, 37 °C, γ counter; n = 3
T1 sequence (P30968 1-328): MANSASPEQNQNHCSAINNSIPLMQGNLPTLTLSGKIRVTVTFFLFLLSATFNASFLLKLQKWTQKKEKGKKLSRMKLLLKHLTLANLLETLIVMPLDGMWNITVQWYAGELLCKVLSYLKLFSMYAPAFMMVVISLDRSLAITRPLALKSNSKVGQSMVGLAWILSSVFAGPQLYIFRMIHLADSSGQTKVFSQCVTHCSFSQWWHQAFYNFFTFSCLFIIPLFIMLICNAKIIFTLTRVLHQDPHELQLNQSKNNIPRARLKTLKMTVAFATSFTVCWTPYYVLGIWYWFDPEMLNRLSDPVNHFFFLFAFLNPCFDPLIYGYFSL
In short: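 MDA-MB-231 cells were grown in DMEM with 5 mM L-glutamine, 1% penicillin/streptomycin and 10% FBS at 37 °C, 5% CO2. Cells were seeded at 2 × 10^5 per well and cultured 48 h. 1 μCi (0.037 MBq) of 99mTc-labelled conjugate was added together with 100 μg LHRH and incubated at 37 °C for 15, 30, 60 and 120 min (n = 3). Cells were washed 3× in PBS, trypsinised and γ-counted. Uptake is % of cell counts over total counts, reported as mean ± SEM.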

Row | Substance | cytotoxicity at the highest dose (MDA-MB-231 cells) | cytotoxicity at the highest dose (4T1 cells) | cell uptake with LHRH cotreatment (competition) (LHRH receptor)
1 | Re-Acdien-LHRH: Acdien-LHRH reacted with equimolar [Re(CO)3(H2O)3]+; nonradioactive rhenium-LHRH conjugate | did not induce cytotoxicity | – | –
2 | Re-Acdien-peg-LHRH: PEGylated Acdien-peg-LHRH chelated with [Re(CO)3(H2O)3]+ | did not induce cytotoxicity | did not induce cytotoxicity | –
3 | ^99mTc-Acdien-LHRH: Acdien-LHRH radiolabeled with [99mTc(CO)3]+ from Isolink kit | – | – | decrease
